Screening results as filed in PubChem BioAssay.
The entries come from a sample that favours hits as a whole.
H69AR inhibit: growth inhibitors of human H69AR lung tumor cells; H69AR lung tumor viability, ATP luminescence, 72 h; active compounds read low; viability, % at 10 µM; hit rate 6% among 85,000; AID 598;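 active = viability at or below 40%; inactive = viability above 40%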;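 also: multidrug resistant small cell line overexpressing MRP-1 efflux transporter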
PTEN del growth: suppresses growth of cells with PTEN deletion; AID 827; HCT116 PTEN-null viability, CellTiter-Glo, 60 h; active compounds read low; viability, % at 10 µM; hit rate 1.2% among 140,000;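 active = viability at or below a set limit, 4 SD under the median of all tested compounds, cut at about 3.7% in these data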;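 also: PTEN knockout HCT116 line with beta catenin targeted HCT116 as companion control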
HUVEC inhibit: human endothelial cell proliferation inhibition. HUVEC proliferation, CellTiter-Glo luminescence, 72 h; active compounds read low. hit rate 1.1% among 86,000. viability, % at 10 µM (by protocol);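 active = viability at or below 30%; inactive = viability above 30%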
bCat KO growth: beta-catenin-lacking colon tumor cell growth suppression; hit rate 1.5% among 140,000; HCT116 beta-catenin knockout viability, CellTiter-Glo, 60 h; active compounds read low; viability, % at 10 µM; AID 818;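 active = viability at or under a set limit, the compound median less 4 SD, cut at about 6% in these data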
Lung fibro prol: blocks proliferation of human lung fibroblasts; LL 47 human lung fibroblast viability, ATP luminescence; active compounds read low; viability, % at 10 µM; hit rate 1.1% among 85,000;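 active = viability at or below 50% in the single dose screen; inactive = viability above 50%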;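 also: compound exposure lasted 72 h before the ATP readout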
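Material: human lung fibroblast line LL 47, low passage; Evaluation: viability percentage against median untreated-cell control; Buffer or medium: 15% FBS in IMEM; Incubation: 72 h compound exposure at 37 °C after overnight plating; Dosing: 0.1% DMSO in all compound wells; Measured by: CellTiter-Glo luminescence.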
A number is an active result.

How did CCCNC(=O)CN(c1ccc(F)c(Cl)c1)S(C)(=O)=O do in these assays?
H69AR inhibit: inactive; PTEN del growth: inactive; HUVEC inhibit: inactive; bCat KO growth: inactive; Lung fibro prol: inactive

What do the screens show for `Cc1cc(C)cc(OC2CCCCC2NS(=O)(=O)c2ccccc2)c1` (stereo not drawn)?
PTEN del growth: inactive; bCat KO growth: inactive

How did Cc1nc2sc(C(c3cccc(F)c3)N3CCOCC3)c(O)n2n1 (stereo not drawn) do in these assays?
H69AR inhibit: inactive; PTEN del growth: inactive; HUVEC inhibit: inactive; bCat KO growth: inactive; Lung fibro prol: inactive

How did Cc1ccc(-c2csc(NC(=O)COC(=O)c3cccc(S(=O)(=O)N4CCOCC4)c3)n2)cc1 do in these assays?
H69AR inhibit: inactive; PTEN del growth: inactive; HUVEC inhibit: inactive; bCat KO growth: inactive; Lung fibro prol: inactive

What do the screens show for `CC1CCN(C(=S)NCCc2ccccc2)CC1`?
PTEN del growth: inactive; bCat KO growth: inactive

Results for CCNc1nc(NC(C)C)nc(N(C#N)CCOc2ccc(Cl)cc2Cl)n1 ?
H69AR inhibit: 21.6; PTEN del growth: inactive; HUVEC inhibit: inactive; bCat KO growth: inactive; Lung fibro prol: inactive

How did Cc1ccc(S(=O)(=O)NCC(=O)OC(C(=O)c2ccccc2)c2ccccc2)cc1 (stereo not drawn) do in these assays?
PTEN del growth: inactive; bCat KO growth: inactive

How did N#C/C(=C(/O)COC(=O)CCC1CCCCC1)c1nc2ccccc2[nH]1 do in these assays?
H69AR inhibit: 25; PTEN del growth: inactive; HUVEC inhibit: inactive; bCat KO growth: inactive; Lung fibro prol: inactive

What do the screens show for `CC(C)n1cc(/C=C2/SC(=O)N(CC(=O)Nc3ccc4c(c3)OCO4)C2=O)c2ccccc21`?
PTEN del growth: inactive; bCat KO growth: inactive

Results for CCCOc1ccc(C(=O)C(CN2CCCC2)c2ccccc2)cc1 (stereo not drawn) ?
PTEN del growth: 0.9; bCat KO growth: 1.3

How did COc1ccc(C(=O)C(CCC(CNC(C)(C)C)C(=O)c2ccc(OC)cc2)CNC(C)(C)C)cc1 (stereo not drawn) do in these assays?
PTEN del growth: 1.2; bCat KO growth: 1.0

Results for O=C1N/C(=C\c2ccccc2)c2ccccc21 ?
H69AR inhibit: 24.1; PTEN del growth: inactive; HUVEC inhibit: inactive; bCat KO growth: inactive; Lung fibro prol: inactive

What do the screens show for `Cc1c(C(=O)OCC(C)C)[nH]c2c1C(=O)CC(c1cccs1)C2` (stereo not drawn)?
H69AR inhibit: 21; PTEN del growth: inactive; HUVEC inhibit: inactive; bCat KO growth: inactive; Lung fibro prol: inactive

Results for CCOC(=O)N1CCN(C(=O)c2ccc3c(=O)n(CCC4=CCCCC4)c(=O)[nH]c3c2)CC1 ?
H69AR inhibit: 39; PTEN del growth: inactive; HUVEC inhibit: inactive; bCat KO growth: inactive; Lung fibro prol: inactive

How did Cc1ccc(NC(=O)CSc2nc(-c3ccco3)cc(C(F)(F)F)n2)cc1C do in these assays?
H69AR inhibit: 21.7; PTEN del growth: inactive; HUVEC inhibit: inactive; bCat KO growth: inactive; Lung fibro prol: inactive

What do the screens show for `O=C(NCCCn1ccnc1)C(Cc1ccc([N+](=O)[O-])cc1)N1C(=O)c2ccccc2C1=O` (stereo not drawn)?
H69AR inhibit: inactive; PTEN del growth: inactive; HUVEC inhibit: inactive; bCat KO growth: inactive; Lung fibro prol: inactive

Results for O=C1CC(Sc2ncccn2)C(=O)N1c1ccccc1 (stereo not drawn) ?
H69AR inhibit: inactive; PTEN del growth: inactive; HUVEC inhibit: inactive; bCat KO growth: inactive; Lung fibro prol: inactive

How did CCOC(=O)/C(=C\c1cn(C)c2ccccc12)[N+](=O)[O-] do in these assays?
PTEN del growth: inactive; bCat KO growth: inactive

Results for COC(=O)c1ccccc1NC(=O)CSc1nc(-c2ccco2)cc(C(F)(F)F)n1 ?
H69AR inhibit: 24.0; PTEN del growth: inactive; HUVEC inhibit: inactive; bCat KO growth: inactive; Lung fibro prol: inactive

Results for CCOC(=O)c1ccc(N/C=C\C(=O)c2cccc(OC)c2)cc1 ?
PTEN del growth: inactive; bCat KO growth: inactive

Results for Cc1ccc(Cn2ncc3c(N4CCN(c5ccc(C)cc5)CC4)ncnc32)cc1 ?
H69AR inhibit: inactive; PTEN del growth: inactive; HUVEC inhibit: inactive; bCat KO growth: inactive; Lung fibro prol: inactive

What do the screens show for `CCn1c(COc2ccc(C)cc2)nnc1SCC(=O)Nc1cc(OC)ccc1OC`?
H69AR inhibit: 18.4; PTEN del growth: inactive; HUVEC inhibit: inactive; bCat KO growth: inactive; Lung fibro prol: inactive

How did Cc1cc(C2=CC(C)(c3cc(C)oc3C)Nc3nc(C(F)(F)F)nn32)c(C)o1 (stereo not drawn) do in these assays?
H69AR inhibit: 3.2; PTEN del growth: inactive; HUVEC inhibit: inactive; bCat KO growth: inactive; Lung fibro prol: inactive

What do the screens show for `COc1ccc(-n2c(Cc3cc(=O)[nH]c(=O)[nH]3)nnc2SCC(=O)Nc2ccccc2)cc1`?
H69AR inhibit: inactive; PTEN del growth: inactive; HUVEC inhibit: inactive; bCat KO growth: inactive; Lung fibro prol: inactive

Results for O=c1[nH]c(=O)n(Cc2ccco2)c2c1C(C(F)(F)F)(C(F)(F)F)N=C(CCC1CCCCC1)N2 ?
H69AR inhibit: 9.5; PTEN del growth: inactive; HUVEC inhibit: inactive; bCat KO growth: inactive; Lung fibro prol: inactive

How did O=c1cc(-c2c(F)c(F)c(F)c(F)c2F)oc2ccccc12 do in these assays?
bCat KO growth: 2.2

What do the screens show for `CC1(C)CC(=O)c2sc(NC(=O)CCS(=O)(=O)c3ccccc3)nc2C1`?
H69AR inhibit: 1.1; PTEN del growth: 3.7; HUVEC inhibit: inactive; bCat KO growth: 3.6; Lung fibro prol: inactive

Results for Cc1ccc2c(c1)c1c(n2CC(O)Cn2c(C)nc3ccccc32)/C(=N\O)CCC1 (stereo not drawn) ?
H69AR inhibit: 2.7; PTEN del growth: inactive; HUVEC inhibit: 3.4; bCat KO growth: inactive; Lung fibro prol: inactive

What do the screens show for `CN1C(=O)C(O)(CC(=O)c2ccccn2)c2cc(Br)ccc21` (stereo not drawn)?
H69AR inhibit: 29; PTEN del growth: inactive; HUVEC inhibit: inactive; bCat KO growth: inactive; Lung fibro prol: inactive

Results for O=C(/C=C/c1ccccc1Cl)c1cccnc1 ?
H69AR inhibit: 1.2; PTEN del growth: inactive; HUVEC inhibit: 21.0; bCat KO growth: inactive; Lung fibro prol: inactive

Results for CCC(=O)N1CCN(c2ccccc2NC(=O)COc2cc(C)ccc2C(C)C)CC1 ?
H69AR inhibit: 36; PTEN del growth: inactive; HUVEC inhibit: inactive; bCat KO growth: inactive; Lung fibro prol: inactive

How did COc1ccc(OC(C)C(=O)N2CCC(C)CC2)cc1 (stereo not drawn) do in these assays?
H69AR inhibit: inactive; PTEN del growth: inactive; HUVEC inhibit: inactive; bCat KO growth: inactive; Lung fibro prol: inactive

How did O=[N+]([O-])c1ccc(Sc2ccccc2)nc1 do in these assays?
PTEN del growth: inactive; bCat KO growth: inactive

How did CCCn1c(C)cc(=O)c2cc(NC(=O)c3cnccn3)ccc21 do in these assays?
H69AR inhibit: 7.2; PTEN del growth: inactive; HUVEC inhibit: inactive; bCat KO growth: inactive; Lung fibro prol: inactive

What do the screens show for `NC(=O)c1cccnc1Nc1ccccc1F`?
PTEN del growth: inactive; bCat KO growth: inactive

What do the screens show for `CCOC(=O)CC(=O)CSc1nc2sc(C)cc2c(=O)n1Cc1ccco1`?
H69AR inhibit: inactive; PTEN del growth: inactive; HUVEC inhibit: inactive; bCat KO growth: inactive; Lung fibro prol: inactive

Results for O=C(Nc1sc2c(c1CN1CCOCC1)CCC2)c1ccc(F)cc1 ?
PTEN del growth: inactive; bCat KO growth: inactive

What do the screens show for `CC(C)CNc1nnnc2c1sc1nc(N3CCOCC3)c3c(c12)CC(C)(C)SC3`?
PTEN del growth: inactive; bCat KO growth: inactive

How did CCOc1ccccc1OCCC(=O)Nc1ccc(F)c(Cl)c1 do in these assays?
PTEN del growth: inactive; bCat KO growth: inactive

How did CC(C)(C)c1cc(CN2CCC(O)CC2)cc(C(C)(C)C)c1O do in these assays?
H69AR inhibit: inactive; PTEN del growth: inactive; HUVEC inhibit: inactive; bCat KO growth: inactive; Lung fibro prol: inactive

How did CC(=O)Nc1ccc(S(=O)(=O)N2CCN(c3cccc(C)c3C)CC2)cc1 do in these assays?
H69AR inhibit: 36.6; PTEN del growth: inactive; HUVEC inhibit: inactive; bCat KO growth: inactive; Lung fibro prol: inactive
